We go through 13 molecules from ChEMBL document CHEMBL1153783, “Synthesis and vasodilatory activity of some amide derivatives of 6-(4-carboxymethyloxyphenyl)-4,5-dihydro-3(2H)-pyridazinone” (Eur J Med Chem, 2009).

Experiment [1] relates to Aorta. The experiment can be described thus: Vasodilatory activity in Wistar rat thoracic aortic ring assessed as inhibition of phenylephrine-induced contraction at 10 uM treated after phenylephrine challenge. It is filed as functional. Put shortly:
(§1)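 Thoracic aortic rings were taken from Wistar rats of either sex (300–400 g) and held in PSS at 37 °C under O2/CO2 (95:5), equilibrated ≥90 min. Rings were precontracted with 10^-6 M phenylephrine, then given cumulative additions of 10^-8 to 10^-5 M at 30 min intervals, one compound per ring. Relaxation was read as % of initial contraction. A sigmoidal fit gave pD2 and Emax, reported as mean ± SEM of 4 or 8 experiments.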

Experiment [2] deals with Aorta. Nature of the experiment: Vasodilatory activity in Wistar rat thoracic aortic ring assessed as inhibition of phenylephrine-induced contraction treated after phenylephrine challenge. The experiment is classed as functional, tissue-based. Particulars: for IC50: Rattus norvegicus, Wistar, Aorta. In a few lines: as §1
Experiment [3] has as its system Aorta. Nature of the experiment: Ratio of SK&F-93741 IC50 to compound IC50 for inhibition of phenylephrine-induced contraction in Wistar rat thoracic aortic ring. The experiment is classed as functional.
Experiment [4] concerns Aorta. Nature of the experiment: Ratio of hydralazine IC50 to compound IC50 for inhibition of phenylephrine-induced contraction in Wistar rat thoracic aortic ring. It is filed as functional.

SMILES strings stand for the structures.

With `CC1CC(=O)NN=C1c1ccc(OCC(=O)N2CCCC2)cc1` (stereo not drawn), the maximal response (Emax) at 10 µM in the experiment on Aorta [1] is 21.7%.

Turning to `CC1CC(=O)NN=C1c1ccc(OCC(=O)n2ccnc2)cc1` (stereo not drawn), the Emax at 10 µM in the experiment with Aorta [1] came to 32%.

`CC(=O)Nc1ccc(C2=NNC(=O)CC2C)cc1` (stereo not drawn): the Emax at 10 µM in the experiment on Aorta [1] stood at 61.1%. Besides, the pD2 in the experiment on Aorta [2] came to 7.

For `CC1CC(=O)NN=C1c1ccc(OCC(=O)N2CCOCC2)cc1` (stereo not drawn), the Emax at 10 µM in the experiment on Aorta [1] was determined as 17.6%.

In the case of `O=C(COc1ccc(C2=NN(c3ccccc3)C(=O)CC2)cc1)N1CCCCC1`, in the experiment on Aorta [1], the Emax at 10 µM was found to be 16.2%.

For `NNc1nncc2ccccc12` [HYDRALAZINE], the Emax at 10 µM in the experiment with Aorta [1] was 55%. For the same molecule, in the experiment with Aorta [2], the pD2 is recorded as 6.6.

As to `CC1CC(=O)NN=C1c1ccc(OCC(=O)N2CCCCC2)cc1` (stereo not drawn), the Emax at 10 µM in the experiment on Aorta [1] is 29.8%.

Regarding `CN1CCN(C(=O)COc2ccc(C3=NNC(=O)CC3)cc2)CC1`, the Emax at 10 µM in the experiment on Aorta [1] was 23.9%.

Turning to `O=C1CCC(c2ccc(OCC(=O)N3CCOCC3)cc2)=NN1`, the Emax at 10 µM with Aorta [1] turned out to be 41.8%.

For `O=C1CCC(c2ccc(OCC(=O)N3CCCCC3)cc2)=NN1`, the maximal effect (Emax) at 10 µM with Aorta [1] was found to be 61.6%. In the experiment on Aorta [2], the pD2 turned out to be 5.9 and the IC50 is 910 nM.

As to `O=C(COc1ccc(C2=NN(c3ccc(F)cc3)C(=O)CC2)cc1)N1CCCC1`, in the experiment on Aorta [1], the Emax at 10 µM is 61.8%. For the same molecule, in the experiment on Aorta [2], the pD2 was found to be 7.2. For the same molecule, the IC50 in the experiment on Aorta [2] was 51 nM. Further, the Ratio IC50 in the experiment on Aorta [3] was 1.7; in the experiment with Aorta [4], 4.5.

`O=C1CCC(c2ccc(OCC(=O)N3CCCC3)cc2)=NN1`: the Emax at 10 µM with Aorta [1] came to 52.2%. In the experiment on Aorta [2], the pD2 came to 5.9 and the half-maximal inhibitory concentration (IC50) was 1020 nM.

In the case of `O=C1CCC(c2ccc(OCC(=O)n3ccnc3)cc2)=NN1`, in the experiment with Aorta [1], the Emax at 10 µM came out at 3.7%.

Broadly, the Emax is the greatest response seen or fitted, relative to the assay's reference. A word on the IC50: it is the point on the concentration scale where inhibition reaches its midpoint.
